According to ChEMBL document CHEMBL3352014, “Effect of acyclic monoterpene alcohols and their derivatives on TRP channels” (Bioorg Med Chem Lett, 2014):

Tests used:
[1] = molecular target: Transient receptor potential cation channel subfamily M member 8 (Rattus norvegicus) (UniProt Q8R455); experiment: Agonist activity at rat TRPM8 expressed in HEK293 cells assessed as increase in intracellular Ca2+ concentration by Fluo-4-AM dye based spectrofluorimetry relative to ionomycin; format: cell-based
Chain of Transient receptor potential cation channel subfamily M member 8 (Rattus norvegicus) (Q8R455 whole entry, looked up): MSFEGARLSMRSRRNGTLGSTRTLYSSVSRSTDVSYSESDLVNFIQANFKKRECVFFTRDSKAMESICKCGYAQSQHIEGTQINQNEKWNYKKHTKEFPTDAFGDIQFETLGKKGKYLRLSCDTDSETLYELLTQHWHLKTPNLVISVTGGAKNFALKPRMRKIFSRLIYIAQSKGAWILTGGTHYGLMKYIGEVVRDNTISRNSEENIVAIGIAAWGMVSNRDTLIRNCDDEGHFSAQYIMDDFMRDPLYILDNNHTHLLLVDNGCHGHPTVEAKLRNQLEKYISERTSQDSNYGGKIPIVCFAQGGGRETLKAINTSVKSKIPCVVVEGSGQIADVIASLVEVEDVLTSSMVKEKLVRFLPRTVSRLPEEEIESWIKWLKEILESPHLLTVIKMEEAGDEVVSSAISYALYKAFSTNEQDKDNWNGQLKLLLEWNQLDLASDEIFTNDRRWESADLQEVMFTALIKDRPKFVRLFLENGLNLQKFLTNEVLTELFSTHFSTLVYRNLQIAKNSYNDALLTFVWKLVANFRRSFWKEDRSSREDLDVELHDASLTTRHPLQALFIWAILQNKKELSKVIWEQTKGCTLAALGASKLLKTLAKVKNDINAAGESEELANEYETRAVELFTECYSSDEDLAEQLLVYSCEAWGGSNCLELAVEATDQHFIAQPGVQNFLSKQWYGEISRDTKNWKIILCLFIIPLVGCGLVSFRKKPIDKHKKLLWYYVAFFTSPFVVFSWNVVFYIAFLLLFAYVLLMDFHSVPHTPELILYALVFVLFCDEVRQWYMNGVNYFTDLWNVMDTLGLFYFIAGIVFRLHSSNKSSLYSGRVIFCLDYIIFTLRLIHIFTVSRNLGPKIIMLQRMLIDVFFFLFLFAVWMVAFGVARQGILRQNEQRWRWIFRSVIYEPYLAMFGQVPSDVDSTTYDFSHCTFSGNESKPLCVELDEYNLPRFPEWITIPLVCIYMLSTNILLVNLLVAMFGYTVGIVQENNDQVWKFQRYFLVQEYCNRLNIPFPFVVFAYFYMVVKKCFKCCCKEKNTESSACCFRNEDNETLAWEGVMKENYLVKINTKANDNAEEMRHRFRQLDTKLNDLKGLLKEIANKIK
Summary of the method: (§1)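 Same stably transfected HEK293 Fluo-4 calcium assay: human TRPV1, rat TRPM8. Tyrode's buffer pH 7.4, 25 °C, ex 488/em 516 nm. Efficacy is the compound-evoked [Ca2+]i rise normalized to the maximal Ca2+ influx from 4 µM ionomycin. Means of at least 3 determinations.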

[2] = molecular target: Transient receptor potential cation channel subfamily M member 8 (Rattus norvegicus, UniProt Q8R455); experiment: Antagonist activity against rat TRPM8 expressed in HEK293 cells assessed as inhibition of icilin-induced increase in intracellular Ca2+ concentration by Fluo-4-AM dye based spectrofluorimetry; format: cell-based
Chain of Transient receptor potential cation channel subfamily M member 8 (Q8R455 whole entry): as the sequence (Q8R455 whole entry, looked up) above

[3] = molecular target: T1, Transient receptor potential cation channel subfamily V member 1 (Homo sapiens, UniProt Q8NER1); experiment: Agonist activity at human TRPV1 expressed in HEK293 cells assessed as increase in intracellular Ca2+ concentration by Fluo-4-AM dye based spectrofluorimetry relative to ionomycin; format: cell-based; summary of the method: as §1
T1 sequence (Q8NER1 whole entry): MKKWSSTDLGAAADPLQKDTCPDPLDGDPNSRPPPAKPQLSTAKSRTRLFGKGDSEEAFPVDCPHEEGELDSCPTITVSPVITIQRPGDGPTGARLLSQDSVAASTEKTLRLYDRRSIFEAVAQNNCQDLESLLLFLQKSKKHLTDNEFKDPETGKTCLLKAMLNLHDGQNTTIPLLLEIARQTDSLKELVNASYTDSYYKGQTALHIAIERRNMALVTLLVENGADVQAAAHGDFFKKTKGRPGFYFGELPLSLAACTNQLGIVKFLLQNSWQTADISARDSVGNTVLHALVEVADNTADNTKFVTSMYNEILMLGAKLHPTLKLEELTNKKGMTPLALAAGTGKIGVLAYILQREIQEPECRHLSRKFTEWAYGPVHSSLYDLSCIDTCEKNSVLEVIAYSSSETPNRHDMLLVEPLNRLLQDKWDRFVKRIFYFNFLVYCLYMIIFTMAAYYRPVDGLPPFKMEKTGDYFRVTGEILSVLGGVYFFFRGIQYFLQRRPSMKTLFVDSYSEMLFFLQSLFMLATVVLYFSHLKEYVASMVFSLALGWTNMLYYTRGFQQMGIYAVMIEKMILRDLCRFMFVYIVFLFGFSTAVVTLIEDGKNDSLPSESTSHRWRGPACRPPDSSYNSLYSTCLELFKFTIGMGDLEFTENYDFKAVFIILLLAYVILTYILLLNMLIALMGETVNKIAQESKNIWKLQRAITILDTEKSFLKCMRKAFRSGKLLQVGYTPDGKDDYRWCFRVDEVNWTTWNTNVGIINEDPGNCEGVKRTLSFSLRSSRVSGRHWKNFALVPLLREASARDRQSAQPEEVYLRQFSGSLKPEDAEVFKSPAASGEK

[4] = molecular target: T1, Transient receptor potential cation channel subfamily V member 1; experiment: Antagonist activity against human TRPV1 expressed in HEK293 cells assessed as inhibition of capsaicin-induced increase in intracellular Ca2+ concentration by Fluo-4-AM dye based spectrofluorimetry; format: cell-based
[5] = molecular target: T2, Transient receptor potential cation channel subfamily A member 1 (Rattus norvegicus, UniProt Q6RI86); experiment: Agonist activity at rat TRPA1 expressed in HEK293 cells assessed as increase in intracellular Ca2+ concentration by Fluo-4-AM dye based spectrofluorimetry; format: cell-based
T2 sequence (Q6RI86 whole entry): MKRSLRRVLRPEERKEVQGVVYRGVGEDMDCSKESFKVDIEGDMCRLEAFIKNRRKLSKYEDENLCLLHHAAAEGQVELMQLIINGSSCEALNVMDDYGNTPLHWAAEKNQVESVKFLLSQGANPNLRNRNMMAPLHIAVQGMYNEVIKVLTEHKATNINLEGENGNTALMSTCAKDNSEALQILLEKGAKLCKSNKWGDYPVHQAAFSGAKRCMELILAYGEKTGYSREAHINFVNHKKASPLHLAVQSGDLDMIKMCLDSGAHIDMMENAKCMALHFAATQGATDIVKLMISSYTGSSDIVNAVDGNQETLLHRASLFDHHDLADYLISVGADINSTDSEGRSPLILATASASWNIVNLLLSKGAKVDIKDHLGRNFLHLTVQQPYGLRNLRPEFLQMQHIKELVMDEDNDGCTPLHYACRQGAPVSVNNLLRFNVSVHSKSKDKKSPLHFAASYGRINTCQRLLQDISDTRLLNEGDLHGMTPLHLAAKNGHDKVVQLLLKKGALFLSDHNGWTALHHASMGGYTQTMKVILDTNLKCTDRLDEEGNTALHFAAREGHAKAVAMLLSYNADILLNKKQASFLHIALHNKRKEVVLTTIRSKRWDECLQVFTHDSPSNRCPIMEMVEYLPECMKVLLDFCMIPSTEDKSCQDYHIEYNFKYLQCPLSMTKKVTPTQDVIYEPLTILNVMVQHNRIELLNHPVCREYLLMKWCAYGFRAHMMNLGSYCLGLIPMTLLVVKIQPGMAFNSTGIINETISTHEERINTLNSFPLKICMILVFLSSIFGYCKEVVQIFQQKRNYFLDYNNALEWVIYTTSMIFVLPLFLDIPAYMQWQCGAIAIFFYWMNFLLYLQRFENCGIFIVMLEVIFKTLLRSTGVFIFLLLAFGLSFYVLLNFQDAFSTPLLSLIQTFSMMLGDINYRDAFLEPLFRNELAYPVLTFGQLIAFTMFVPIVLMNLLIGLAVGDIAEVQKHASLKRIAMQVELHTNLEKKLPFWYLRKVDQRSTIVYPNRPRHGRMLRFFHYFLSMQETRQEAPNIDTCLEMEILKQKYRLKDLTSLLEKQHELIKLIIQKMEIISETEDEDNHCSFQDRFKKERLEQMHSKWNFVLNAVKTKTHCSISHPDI

[6] = molecular target: T2, Transient receptor potential cation channel subfamily A member 1; experiment: Antagonist activity against rat TRPA1 expressed in HEK293 cells assessed as inhibition of AITC-induced increase in intracellular Ca2+ concentration by Fluo-4-AM dye based spectrofluorimetry; format: cell-based
[7] = molecular target: T1, Transient receptor potential cation channel subfamily V member 1; experiment: Agonist activity at human TRPV1 expressed in HEK293 cells assessed as increase in intracellular Ca2+ concentration by Fluo-4-AM dye based spectrofluorimetry; format: cell-based
Summary of the method: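 HEK293 stably expressing human TRPV1 or rat TRPM8, grown in EMEM with non-essential amino acids, 10% FBS, 2 mM glutamine, 37 °C, 5% CO2. Fluo-4-AM loaded 1 h at room temperature; cells in Tyrode's buffer pH 7.4, about 100,000 per stirred cuvette. Fluorescence (ex 488/em 516 nm) read at 25 °C before and after various compound concentrations. EC50 from sigmoidal variable-slope fit; at least 3 determinations.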

[8] = molecular target: Transient receptor potential cation channel subfamily A member 1 (Homo sapiens) (UniProt O75762); experiment: Antagonist activity against TRPA1 (unknown origin) assessed as reduction in H2O2-induced receptor activation at 400 uM
Chain of Transient receptor potential cation channel subfamily A member 1 (Homo sapiens) (O75762 whole entry): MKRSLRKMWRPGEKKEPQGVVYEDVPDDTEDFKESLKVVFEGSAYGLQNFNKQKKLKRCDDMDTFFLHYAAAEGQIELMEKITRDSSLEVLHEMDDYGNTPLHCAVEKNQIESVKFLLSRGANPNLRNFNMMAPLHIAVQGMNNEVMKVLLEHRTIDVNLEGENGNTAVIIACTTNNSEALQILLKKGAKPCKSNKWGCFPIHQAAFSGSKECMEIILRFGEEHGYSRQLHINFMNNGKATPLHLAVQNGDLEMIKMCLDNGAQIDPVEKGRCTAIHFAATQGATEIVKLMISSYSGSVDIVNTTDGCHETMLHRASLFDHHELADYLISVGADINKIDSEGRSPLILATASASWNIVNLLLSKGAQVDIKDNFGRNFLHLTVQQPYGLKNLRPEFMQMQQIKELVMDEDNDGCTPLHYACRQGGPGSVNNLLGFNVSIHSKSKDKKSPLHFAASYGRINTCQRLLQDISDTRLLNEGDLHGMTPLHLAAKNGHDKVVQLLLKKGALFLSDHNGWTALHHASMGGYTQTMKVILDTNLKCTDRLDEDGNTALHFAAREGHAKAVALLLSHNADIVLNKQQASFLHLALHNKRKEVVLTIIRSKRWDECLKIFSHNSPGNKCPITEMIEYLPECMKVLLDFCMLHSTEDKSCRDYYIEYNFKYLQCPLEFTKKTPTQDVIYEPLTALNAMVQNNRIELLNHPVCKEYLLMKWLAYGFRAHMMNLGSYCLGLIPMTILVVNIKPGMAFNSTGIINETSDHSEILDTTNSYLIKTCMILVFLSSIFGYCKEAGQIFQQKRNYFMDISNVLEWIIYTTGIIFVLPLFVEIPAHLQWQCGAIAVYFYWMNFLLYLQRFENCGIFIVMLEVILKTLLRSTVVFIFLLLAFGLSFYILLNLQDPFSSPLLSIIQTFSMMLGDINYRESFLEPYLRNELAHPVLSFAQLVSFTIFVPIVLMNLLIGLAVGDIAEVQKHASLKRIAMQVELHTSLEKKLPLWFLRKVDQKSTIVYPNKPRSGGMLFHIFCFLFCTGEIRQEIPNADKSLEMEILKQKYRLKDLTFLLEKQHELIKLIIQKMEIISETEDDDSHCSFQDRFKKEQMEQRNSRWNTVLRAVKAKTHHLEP

Structure (SMILES)	Efficacy [1]	IC50 [2]	Efficacy [3]	IC50 [4]	EC50 [5]	IC50 [6]	EC50 [7]	inhibition [8]
CC(C)=CCCC(C)CCOC(=O)Cc1ccc(C)cc1 (stereo not given)	< 10%	2.4 µM	< 10%	> 100 µM				
CC(=O)OC/C=C(\C)CCC=C(C)C [GERANYL ACETATE]	< 10%	> 100 µM	< 10%	> 100 µM	25.8 µM	21.2 µM		
CC(C)=CCC/C(C)=C\COC(=O)c1ccc(C)cc1	< 10%	1.2 µM	< 10%	> 100 µM	0.093 µM	0.11 µM		
CC(C)=CCC/C(C)=C\CNC(=O)CCc1ccccc1	< 10%	2.2 µM	< 10%	> 100 µM	6.6 µM	13.9 µM		
CC(C)=CCC/C(C)=C\CNC(=O)Cc1ccc(Cl)cc1	< 10%	2.2 µM	57.9%	0.53 µM	1 µM	0.94 µM	0.43 µM	
CC(C)=CCC/C(C)=C/CNC(=O)CCc1ccccc1	< 10%	5.5 µM	10.5%	> 100 µM	7.5 µM	7.4 µM	16.2 µM	
CC(C)=CCC/C(C)=C\CO [NEROL]	< 10%	> 100 µM	< 10%	> 100 µM	11.7 µM	> 100 µM		
COc1ccc(CC(=O)OC/C=C(/C)CCC=C(C)C)cc1	< 10%	9.7 µM	< 10%	> 100 µM	0.14 µM	0.26 µM		
CC(C)=CCC/C(C)=C\COC(=O)c1cccc(C)c1	< 10%	30.8 µM	< 10%	> 100 µM	0.14 µM	0.14 µM		
CC(C)=CCCC(C)CCO (racemic) [CITRONELLOL]	< 10%	> 100 µM	< 10%	> 100 µM	> 100 µM	> 100 µM		
CC(C)=CCC/C(C)=C/COC(=O)c1cc(C(F)(F)F)cc(C(F)(F)F)c1	< 10%	> 100 µM	< 10%	> 100 µM	11.9 µM	> 100 µM		
CC(C)=CCC/C(C)=C\COC(=O)Cc1cccc(I)c1	< 10%	> 100 µM	< 10%	> 100 µM	0.1 µM	0.94 µM		
CC(C)=CCC/C(C)=C\COC(=O)Cc1ccc(C)cc1	< 10%	0.28 µM	< 10%	> 100 µM				
CC(C)=CCC/C(C)=C/COC(=O)Cc1ccc(C)cc1	< 10%	5.8 µM	< 10%	> 100 µM				
CC(C)=CCC/C(C)=C/COC(=O)CCc1ccccc1	< 10%	> 100 µM	27.7%	> 100 µM	0.39 µM	0.17 µM	4 µM	
CC(C)=CCC/C(C)=C\COC(=O)Cc1ccc(Cl)cc1	< 10%	0.75 µM	< 10%	> 100 µM	0.016 µM	0.013 µM		
CC(C)=CCC/C(C)=C/COC(=O)c1cccc(C)c1	< 10%	> 100 µM	< 10%	> 100 µM	2.4 µM	1.4 µM		
CC(C)=CCC/C(C)=C/COC(=O)c1ccc(C)cc1	< 10%	> 100 µM	17.6%	> 100 µM	0.33 µM	1 µM	6 µM	
CC(C)=CCC/C(C)=C/CNC(=O)Nc1cccc(Cl)c1	< 10%	> 100 µM	21.2%	0.71 µM	0.61 µM	0.48 µM	2.5 µM	
CC(=O)OCCC(C)CCC=C(C)C (stereo not given) [CITRONELLYL ACETATE]	< 10%	> 100 µM	< 10%	> 100 µM	12.2 µM	> 100 µM		70%
